These results are taken from ChEMBL document CHEMBL4004815, “(-)-Neocaryachine, an Antiproliferative Pavine Alkaloid from Cryptocarya laevigata, Induces DNA Double-Strand Breaks” (J Nat Prod, 2017).

One test relates to A549. Kind of test: Antiproliferative activity against human A549 cells after 72 hrs by SRB assay. In kind it is functional, cell-based. The conditions noted are these: A549, 72 h. Summed up:
(§1)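 Cells seeded at 4000−12 000 per well, density set by the line's doubling time. Compounds were added in DMSO, at most 0.1% v/v. After 72 h exposure, attached cells were fixed with 10% TCA, stained with 0.04% SRB, and the dye was solubilised in 10 mM Tris base. KB-VIN was maintained in 100 nM VIN.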
(Sulforhodamine B stains cellular protein and so reports cell mass.)

The test system of a further test is MDA-MB-231. Kind of test: Antiproliferative activity against human MDA-MB-231 cells after 72 hrs by SRB assay. In kind it is functional, cell-based. The conditions noted are these: MDA-MB-231, 72 h. A digest of the protocol:
as §1

The next test concerns MCF7. Kind of test: Antiproliferative activity against human MCF7 cells after 72 hrs by SRB assay. The conditions noted are these: MCF7, 72 h. The test is classed as functional, cell-based. Summed up:
(§2)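 Cells seeded at 4000−12 000 per well, density set by the line's doubling time. Compounds were added in DMSO, at most 0.1% v/v. After 72 h exposure, attached cells were fixed with 10% TCA, stained with 0.04% SRB, and the dye was solubilised in 10 mM Tris base. Absorbance read at 515 nm. IC50 is 50% reduction relative to untreated cells, averaged over at least three independent experiments in duplicate. KB-VIN was maintained in 100 nM VIN.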

A further test concerns KB. Kind of test: Antiproliferative activity against human KB cells after 72 hrs by SRB assay. In kind it is functional, cell-based. A digest of the protocol:
as §1

A short description of test [1]: Antiproliferative activity against human KBVIN cells after 72 hrs by SRB assay. The test is classed as functional, cell-based. Summed up: as §2
The test system of test [2] is KBVIN. Kind of test: Cell cycle arrest in human KBVIN cells at 0.3 uM after 24 hrs by propidium iodide staining-based flow cytometric method. In kind it is functional. A digest of the protocol:
(§3)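 KB-VIN (P-gp-overexpressing MDR KB subline, maintained with 100 nM vincristine) seeded 24 h before treatment. Compound exposure 24 or 48 h, vehicle 0.1% DMSO; 5-FU and CA-4 (10 nM, 24 h) served as S and G2/M arrest controls. DNA content read by propidium iodide staining and flow cytometry. Experiments repeated at least three times.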
In general terms: A flow cytometer gives signals particle by particle.

In test [3] the test system is KBVIN. Kind of test: Cell cycle arrest in human KBVIN cells assessed as accumulation at sub-G1 phase at 0.3 uM after 48 hrs by propidium iodide staining-based flow cytometric method. In kind it is functional. Summed up:
as §3

Test [4] relates to KBVIN. Kind of test: Cell cycle arrest in human KBVIN cells assessed as accumulation at S phase at 3 to 10 uM after 24 to 48 hrs by propidium iodide staining-based flow cytometric method. The test is classed as functional. A digest of the protocol: as §3
Test [5] is filed under the species Homo sapiens. Kind of test: Induction of DNA double strand breaks in human KBVIN cells assessed as increase in gamma-H2AX positive nuclei after 24 hrs by DAPI staining-based confocal fluorescence microscopic method. The test is classed as cell-based. Summed up:
(§4)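 KB-VIN cells on chamber slides 24 h, then compound (0.3 and 3.0 µM) or 0.1% DMSO for 24 h. Fixed in ice-cold 4% paraformaldehyde/PBS, permeabilised with 0.5% Triton X-100. Stained with mouse anti-α-tubulin (FITC secondary), rabbit anti-γ-H2AX (Alexa Fluor 546 secondary) and DAPI. Imaged by confocal microscopy as stacked images.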

The subject of test [6] is KBVIN. Kind of test: Induction of apoptosis in human KBVIN cells assessed as nuclear fragmentation at 0.3 to 3 uM after 24 hrs by DAPI staining-based confocal fluorescence microscopic method. The test is classed as functional, cell-based. Summed up:
as §4

Test [7] is filed under the species Homo sapiens. Kind of test: Induction of morphological changes of microtubule in human KBVIN cells at 3 uM after 24 hrs by DAPI staining-based confocal fluorescence microscopic method. In kind it is cell-based. Summed up: as §4
The subject of test [8] is KBVIN. Kind of test: Cell cycle arrest in human KBVIN cells assessed as accumulation at S phase at 20 uM after 24 to 48 hrs by propidium iodide staining-based flow cytometric method. The test is classed as functional. Summed up: (§5)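 KB-VIN cells were seeded 24 h before dosing, then exposed for 24 or 48 h, with 0.1% DMSO as the vehicle control. DNA content was stained with propidium iodide and cell-cycle distribution (sub-G1, S, G2/M) analysed by flow cytometry. Experiments were repeated at least three times.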

Test [9] relates to KBVIN. Kind of test: Cell cycle arrest in human KBVIN cells assessed as increase in cell levels at sub G1 phase at 20 uM after 48 hrs by propidium iodide staining-based flow cytometric method. The test is classed as functional. Summed up:
as §5

Test [10] is filed under the species Homo sapiens. Kind of test: Induction of DNA double strand breaks in human KBVIN cells assessed as increase in gamma-H2AX positive nuclei at 20 uM after 24 hrs by DAPI staining-based confocal fluorescence microscopic method. The test is classed as cell-based. A digest of the protocol:
(§6)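 KB-VIN cells on chamber slides were dosed 24 h after seeding and treated for 24 h, with 0.1% DMSO as control. Cells were fixed in ice-cold 4% paraformaldehyde/PBS and permeabilised with 0.5% Triton X-100. Staining used mouse anti-α-tubulin with FITC secondary, rabbit anti-γ-H2AX with Alexa Fluor 546 secondary, and DAPI for nuclei. Stacked confocal images were examined.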

The species entered for test [11] is Homo sapiens. Kind of test: Induction of morphological changes of microtubule in human KBVIN cells at 20 uM after 24 hrs by DAPI staining-based confocal fluorescence microscopic method. The test is classed as cell-based. Summed up: as §6

Active and inactive are the calls of the source. No cut-off for these calls is given here. A value given as a limit tells only on which side of the number the result lay.

A word on the IC50: it is the concentration that gives 50% inhibition. Read a high IC50 as weaker potency in that assay. Take `C[N+]1([O-])[C@H]2Cc3cc4c(cc3[C@@H]1Cc1cc3c(cc12)OCO3)OCO4` (some centres not stated): the IC50 was 29.3 µM in the test on A549; 41 µM with MDA-MB-231; more than 40 µM in the test with MCF7; 35.5 µM in the test on KB; more than 40 µM in [1].
Take `COc1ccc2c(c1O)[C@@H]1Cc3cc4c(cc3[C@H](C2)N1C)OCO4`: the IC50 with A549 was 0.064 µM; with MDA-MB-231, 0.264 µM; in the test on MCF7, 0.413 µM; in the test with KB, 0.228 µM; in test [1] it was 0.241 µM. Moreover, the result in the test with KBVIN [2] was inactive. In addition, the outcome in the test on KBVIN [3], with KBVIN [4], in the test with KBVIN [6] and in the test filed under Homo sapiens [7] was Active. The Activity entry in the test filed under Homo sapiens [5] is “Dose-dependent effect”.
Turning to `COc1cc2c(cc1O)C[C@H]1c3cc4c(cc3C[C@@H]2N1C)OCO4`, the IC50 in the test with A549 turned out to be 3.98 µM; in the test with MDA-MB-231, 5.71 µM; in the test on MCF7 it was 7.42 µM; in the test on KB, 5.49 µM; in test [1] it was 5.91 µM.
In the case of `COc1cc2c(cc1O)[C@@H]1Cc3cc(OC)c(OC)cc3[C@H](C2)N1C`, the IC50 (in the test with A549; in the test on MDA-MB-231; with MCF7; in the test on KB; in test [1]) was more than 40 µM throughout.
`CC(=O)O[C@H]1C(=O)[C@@]2(C)[C@H]([C@H](OC(=O)c3ccccc3)[C@]3(O)C[C@H](OC(=O)[C@H](O)[C@@H](NC(=O)c4ccccc4)c4ccccc4)C(C)=C1C3(C)C)[C@]1(OC(C)=O)CO[C@@H]1C[C@@H]2O` [PACLITAXEL]: the IC50 worked out at 0.0104 µM with MCF7 and 1.93 µM in test [1].
`CN1[C@H]2Cc3cc4c(cc3[C@@H]1Cc1cc3c(cc12)OCO3)OCO4` [ESCHOLTZINE]: the IC50 in the test with A549 is 8.71 µM; with MDA-MB-231, 26.1 µM; in the test with MCF7, 26.6 µM; in the test on KB it was 17 µM; in test [1], 19.8 µM. Besides, the result in the test with KBVIN [8], in the test listed under Homo sapiens [10] and in the test filed under Homo sapiens [11] was inactive. Moreover, the result with KBVIN [9] was Active.
